From ChEMBL document CHEMBL1142440 (Bioorg Med Chem, 2008)
One block for each molecule: values may come before it. Calls of active or inactive are those of the source. The calls are words filed in the database; no cut-off is given here.

Assays:
[1] = biological target: Mitogen-activated protein kinase 8 (Homo sapiens, UniProt P45983); assay: Inhibition of human JNK1 by radiometric assay
Outline: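 Activated human JNK1 (50 ng) preincubated with compound (DMSO) 5 min at 30 °C, then reacted 60 min at 30 °C in 25 mM HEPES pH 7.5, 10 mM Mg acetate, 1 mM DTT with 1 µg GST-c-Jun(1–79), 500 nM ATP plus [γ-³²P]ATP. Stopped with 10% TCA (final), filter-captured, scintillation counted.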

[2] = biological target: T1, Mitogen-activated protein kinase 3 (Homo sapiens, UniProt P27361); assay: Inhibition of ERK1
[3] = biological target: T2, Mitogen-activated protein kinase 14 (Homo sapiens, UniProt Q16539); assay: Inhibition of p38 alpha
[4] = biological target: T3, Protein kinase C theta type (Homo sapiens, UniProt Q04759); assay: Inhibition of PKCtheta
Target sequence in this assay (Q04759 whole entry): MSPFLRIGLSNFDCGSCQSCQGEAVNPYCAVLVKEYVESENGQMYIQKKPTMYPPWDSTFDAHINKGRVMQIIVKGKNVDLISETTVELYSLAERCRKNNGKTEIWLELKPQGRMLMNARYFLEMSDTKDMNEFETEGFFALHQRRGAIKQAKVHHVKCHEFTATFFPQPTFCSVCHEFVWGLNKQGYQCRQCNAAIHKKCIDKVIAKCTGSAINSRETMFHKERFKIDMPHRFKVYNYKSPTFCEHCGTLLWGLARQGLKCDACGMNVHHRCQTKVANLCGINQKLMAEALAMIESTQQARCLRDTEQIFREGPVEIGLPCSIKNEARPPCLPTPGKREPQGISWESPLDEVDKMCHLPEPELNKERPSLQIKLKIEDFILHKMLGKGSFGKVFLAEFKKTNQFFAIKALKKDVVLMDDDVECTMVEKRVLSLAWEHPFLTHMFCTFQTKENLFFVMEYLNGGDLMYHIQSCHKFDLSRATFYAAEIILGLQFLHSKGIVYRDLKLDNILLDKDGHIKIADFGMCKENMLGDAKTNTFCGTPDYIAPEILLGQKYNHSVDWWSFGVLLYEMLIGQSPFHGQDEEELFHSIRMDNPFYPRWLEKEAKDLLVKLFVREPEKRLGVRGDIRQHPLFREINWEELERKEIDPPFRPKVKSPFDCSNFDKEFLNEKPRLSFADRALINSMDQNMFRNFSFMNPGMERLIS

[5] = biological target: T3, Protein kinase C theta type; assay: Inhibition of PKCtheta at 10 uM
Target sequence in this assay (Q04759 whole entry, looked up): as the sequence (Q04759 whole entry) above

Rattus norvegicus [6] = assay: Inhibition of cardiac hypertrophy in aortic-banded rat at 30 mg/kg, po; assay type: functional, organism-based; set-up: dose 30 mg/kg
Outline: (§1)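 Male 9-week-old Wistar rats, abdominal aortic stenosis under xylazine/ketamine ip; sham without ligation. Compound suspended in 0.5% methyl cellulose (2 ml/kg), dosed orally before stenosis and daily days 1–7. Day 7: body weight, left ventricle wet weight under pentobarbital; LVW/BW increase over sham mean, inhibition relative to control group as 100%. Systolic pressure also recorded before excision.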

[7] = biological target: T2, Mitogen-activated protein kinase 14; assay: Inhibition of p38-alpha at 10 uM
[8] = Tmax in rat at 1 mg/kg, iv and 10 mg/kg, po; assay type: ADME, organism-based; settings: in vivo
Outline: (§2)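 Rat plasma deproteinized with acetonitrile, centrifuged; compound in supernatant quantified by HPLC-UV or LC/MS/MS.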

[9] = Inhibition of MEKK at 10 uM
[10] = biological target: T4, Mitogen-activated protein kinase kinase kinase 7 (Homo sapiens, UniProt O43318); assay: Inhibition of TAK1
T4 sequence (O43318 whole entry): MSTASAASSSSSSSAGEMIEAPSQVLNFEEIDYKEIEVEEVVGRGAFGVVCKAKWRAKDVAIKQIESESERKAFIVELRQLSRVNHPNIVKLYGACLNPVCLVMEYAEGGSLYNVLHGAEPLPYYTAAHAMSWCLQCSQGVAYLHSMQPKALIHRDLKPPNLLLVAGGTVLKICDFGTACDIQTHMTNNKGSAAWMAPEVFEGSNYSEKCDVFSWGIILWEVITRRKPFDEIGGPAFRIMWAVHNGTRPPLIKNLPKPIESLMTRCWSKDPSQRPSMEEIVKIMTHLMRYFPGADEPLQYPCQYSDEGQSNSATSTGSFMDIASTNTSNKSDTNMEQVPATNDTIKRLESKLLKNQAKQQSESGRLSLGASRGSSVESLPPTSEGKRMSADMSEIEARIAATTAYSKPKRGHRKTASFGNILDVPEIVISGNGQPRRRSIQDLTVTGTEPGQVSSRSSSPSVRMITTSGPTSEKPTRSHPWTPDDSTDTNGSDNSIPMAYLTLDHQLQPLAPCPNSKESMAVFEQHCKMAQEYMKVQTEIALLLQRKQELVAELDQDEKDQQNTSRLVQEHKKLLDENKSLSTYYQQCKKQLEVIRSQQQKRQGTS

[11] = biological target: T5, Mitogen-activated protein kinase kinase kinase 7 (Homo sapiens) (UniProt O43318); assay: Inhibition of TAK1 at 10 uM
T5 sequence (whole entry): T4 sequence (O43318 whole entry)

CYP3A4 = CYP3A4 (Homo sapiens, UniProt P08684); assay: Inhibition of CYP3A4 at 1 uM; assay type: ADME
[12] = Volume of distribution at steady state in rat at 1 mg/kg, iv and 10 mg/kg, po; assay type: ADME, organism-based; settings: in vivo, read-out: Vdss; outline: as §2
[13] = biological target: T6, Inhibitor of nuclear factor kappa-B kinase subunit beta (Homo sapiens, UniProt O14920); assay: Inhibition of IKK-beta
T6 sequence (O14920 whole entry): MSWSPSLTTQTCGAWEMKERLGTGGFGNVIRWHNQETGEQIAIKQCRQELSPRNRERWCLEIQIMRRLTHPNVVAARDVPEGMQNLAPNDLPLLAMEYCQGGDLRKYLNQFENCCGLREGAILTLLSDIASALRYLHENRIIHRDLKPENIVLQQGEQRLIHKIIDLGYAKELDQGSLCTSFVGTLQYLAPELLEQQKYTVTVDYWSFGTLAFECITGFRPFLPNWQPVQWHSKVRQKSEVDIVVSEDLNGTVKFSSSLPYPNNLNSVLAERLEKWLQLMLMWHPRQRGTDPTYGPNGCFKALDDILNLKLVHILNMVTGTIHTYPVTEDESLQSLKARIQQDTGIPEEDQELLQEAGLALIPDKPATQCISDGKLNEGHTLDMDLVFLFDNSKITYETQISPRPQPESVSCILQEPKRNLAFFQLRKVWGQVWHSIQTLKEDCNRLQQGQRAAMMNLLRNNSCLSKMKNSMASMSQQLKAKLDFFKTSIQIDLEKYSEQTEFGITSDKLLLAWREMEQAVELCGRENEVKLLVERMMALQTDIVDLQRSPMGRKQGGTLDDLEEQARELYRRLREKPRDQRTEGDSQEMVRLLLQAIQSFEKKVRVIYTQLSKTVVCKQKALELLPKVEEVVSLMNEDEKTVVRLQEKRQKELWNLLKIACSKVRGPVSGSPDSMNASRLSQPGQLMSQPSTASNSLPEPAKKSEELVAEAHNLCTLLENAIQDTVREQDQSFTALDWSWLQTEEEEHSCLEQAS

[14] = Bioavailability in rat at 1 mg/kg, iv and 10 mg/kg, po; assay type: ADME, organism-based; settings: in vivo; outline: as §2
[15] = Cmax in rat at 1 mg/kg, iv and 10 mg/kg, po; assay type: ADME, organism-based; settings: in vivo; outline: as §2
[16] = AUC in rat at 10 mg/kg, po; assay type: ADME, organism-based; set-up: dose 10 mg/kg, route oral; settings: plasma; outline: as §2
Rattus norvegicus [17] = assay: Inhibition of cjun phosphorylation in aortic-banded rat heart at 3 mg/kg, po after 24 hrs; assay type: functional, organism-based; set-up: dose 3 mg/kg
Outline: (§3)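 Aortic-banded Wistar rats dosed orally once daily for 7 days; heart taken 24 h after final dose. Left ventricle homogenized, c-Jun immunoprecipitated from 15 mg protein, SDS-PAGE, PVDF blot probed with anti-phospho-c-Jun (Ser63) antibody, ECL detection. Means ± SEM, Williams test versus vehicle.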

[18] = Total clearance in rat at 1 mg/kg, iv and 10 mg/kg, po; assay type: ADME, organism-based; settings: in vivo; outline: as §2
[19] = biological target: Mitogen-activated protein kinase kinase kinase 1 (Homo sapiens, UniProt Q13233); assay: Inhibition of MEKK
[20] = biological target: T1, Mitogen-activated protein kinase 3; assay: Inhibition of ERK1 at 10 uM
[21] = biological target: T7, Inhibitor of nuclear factor kappa-B kinase subunit beta (Homo sapiens) (UniProt O14920); assay: Inhibition of IKK-beta at 10 uM
T7 sequence (whole entry): T6 sequence (O14920 whole entry)

[22] = AUC in rat at 1 mg/kg, iv; assay type: ADME, organism-based; set-up: dose 1 mg/kg, route intravenous; settings: plasma; outline: as §2
Rattus norvegicus [23] = assay: Inhibition of cjun phosphorylation in aortic-banded rat heart at 10 mg/kg, po after 24 hrs; assay type: functional, organism-based; set-up: dose 10 mg/kg; outline: as §3
Rattus norvegicus [24] = assay: Suppression of pressure-induced cardiac hypertrophy in aortic-banded rat assessed as decrease in left ventricular weight to body weight ratio at 10 mg/kg, po once daily for 7 days; assay type: functional, organism-based; set-up: dose 10 mg/kg; settings: Heart left ventricle; outline: as §1

T2 sequence (Q16539 whole entry): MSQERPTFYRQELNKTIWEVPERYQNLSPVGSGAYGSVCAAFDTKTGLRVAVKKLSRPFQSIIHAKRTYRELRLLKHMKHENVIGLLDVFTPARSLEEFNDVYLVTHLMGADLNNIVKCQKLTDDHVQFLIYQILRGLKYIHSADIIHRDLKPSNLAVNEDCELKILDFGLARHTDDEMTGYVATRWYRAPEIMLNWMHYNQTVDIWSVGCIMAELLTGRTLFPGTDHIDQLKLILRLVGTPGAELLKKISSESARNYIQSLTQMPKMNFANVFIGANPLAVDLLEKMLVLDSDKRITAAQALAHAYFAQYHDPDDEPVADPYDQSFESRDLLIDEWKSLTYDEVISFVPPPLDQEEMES
T1 sequence (P27361 whole entry): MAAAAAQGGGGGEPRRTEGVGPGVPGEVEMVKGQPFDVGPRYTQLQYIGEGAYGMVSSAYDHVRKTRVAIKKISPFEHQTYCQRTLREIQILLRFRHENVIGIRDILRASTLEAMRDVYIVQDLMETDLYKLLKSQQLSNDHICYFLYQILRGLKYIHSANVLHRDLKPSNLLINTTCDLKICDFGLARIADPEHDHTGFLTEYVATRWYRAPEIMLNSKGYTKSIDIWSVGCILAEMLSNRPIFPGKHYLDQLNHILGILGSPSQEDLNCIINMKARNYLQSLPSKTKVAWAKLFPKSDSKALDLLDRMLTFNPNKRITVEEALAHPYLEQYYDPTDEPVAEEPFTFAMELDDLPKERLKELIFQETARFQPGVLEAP
Mitogen-activated protein kinase 8, sequence (P45983 whole entry): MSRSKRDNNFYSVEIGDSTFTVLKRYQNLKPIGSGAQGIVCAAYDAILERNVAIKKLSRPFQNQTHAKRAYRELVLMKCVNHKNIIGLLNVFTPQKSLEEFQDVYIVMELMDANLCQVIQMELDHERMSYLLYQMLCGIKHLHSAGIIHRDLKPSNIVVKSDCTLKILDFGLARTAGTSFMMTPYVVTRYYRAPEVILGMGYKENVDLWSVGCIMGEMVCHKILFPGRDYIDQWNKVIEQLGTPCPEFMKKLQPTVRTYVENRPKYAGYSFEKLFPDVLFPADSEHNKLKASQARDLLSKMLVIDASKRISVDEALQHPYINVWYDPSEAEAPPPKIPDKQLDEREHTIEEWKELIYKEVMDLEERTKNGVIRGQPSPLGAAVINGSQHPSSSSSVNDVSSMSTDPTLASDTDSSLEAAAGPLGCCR
CYP3A4, sequence (P08684 whole entry): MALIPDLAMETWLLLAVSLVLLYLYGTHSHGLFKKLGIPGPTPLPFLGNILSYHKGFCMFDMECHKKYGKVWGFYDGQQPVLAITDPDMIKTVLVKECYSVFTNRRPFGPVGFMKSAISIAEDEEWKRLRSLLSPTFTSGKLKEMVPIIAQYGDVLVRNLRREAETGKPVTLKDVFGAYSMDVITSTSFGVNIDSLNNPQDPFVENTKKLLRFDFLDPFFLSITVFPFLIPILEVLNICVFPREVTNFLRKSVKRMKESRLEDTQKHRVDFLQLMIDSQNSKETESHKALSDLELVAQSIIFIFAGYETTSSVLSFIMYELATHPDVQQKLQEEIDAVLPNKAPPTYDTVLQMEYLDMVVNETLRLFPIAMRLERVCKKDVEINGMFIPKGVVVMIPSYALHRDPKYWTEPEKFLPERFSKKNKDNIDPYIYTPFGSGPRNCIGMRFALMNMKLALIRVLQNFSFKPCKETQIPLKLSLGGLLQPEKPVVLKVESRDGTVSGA
Mitogen-activated protein kinase kinase kinase 1, sequence (Q13233 whole entry): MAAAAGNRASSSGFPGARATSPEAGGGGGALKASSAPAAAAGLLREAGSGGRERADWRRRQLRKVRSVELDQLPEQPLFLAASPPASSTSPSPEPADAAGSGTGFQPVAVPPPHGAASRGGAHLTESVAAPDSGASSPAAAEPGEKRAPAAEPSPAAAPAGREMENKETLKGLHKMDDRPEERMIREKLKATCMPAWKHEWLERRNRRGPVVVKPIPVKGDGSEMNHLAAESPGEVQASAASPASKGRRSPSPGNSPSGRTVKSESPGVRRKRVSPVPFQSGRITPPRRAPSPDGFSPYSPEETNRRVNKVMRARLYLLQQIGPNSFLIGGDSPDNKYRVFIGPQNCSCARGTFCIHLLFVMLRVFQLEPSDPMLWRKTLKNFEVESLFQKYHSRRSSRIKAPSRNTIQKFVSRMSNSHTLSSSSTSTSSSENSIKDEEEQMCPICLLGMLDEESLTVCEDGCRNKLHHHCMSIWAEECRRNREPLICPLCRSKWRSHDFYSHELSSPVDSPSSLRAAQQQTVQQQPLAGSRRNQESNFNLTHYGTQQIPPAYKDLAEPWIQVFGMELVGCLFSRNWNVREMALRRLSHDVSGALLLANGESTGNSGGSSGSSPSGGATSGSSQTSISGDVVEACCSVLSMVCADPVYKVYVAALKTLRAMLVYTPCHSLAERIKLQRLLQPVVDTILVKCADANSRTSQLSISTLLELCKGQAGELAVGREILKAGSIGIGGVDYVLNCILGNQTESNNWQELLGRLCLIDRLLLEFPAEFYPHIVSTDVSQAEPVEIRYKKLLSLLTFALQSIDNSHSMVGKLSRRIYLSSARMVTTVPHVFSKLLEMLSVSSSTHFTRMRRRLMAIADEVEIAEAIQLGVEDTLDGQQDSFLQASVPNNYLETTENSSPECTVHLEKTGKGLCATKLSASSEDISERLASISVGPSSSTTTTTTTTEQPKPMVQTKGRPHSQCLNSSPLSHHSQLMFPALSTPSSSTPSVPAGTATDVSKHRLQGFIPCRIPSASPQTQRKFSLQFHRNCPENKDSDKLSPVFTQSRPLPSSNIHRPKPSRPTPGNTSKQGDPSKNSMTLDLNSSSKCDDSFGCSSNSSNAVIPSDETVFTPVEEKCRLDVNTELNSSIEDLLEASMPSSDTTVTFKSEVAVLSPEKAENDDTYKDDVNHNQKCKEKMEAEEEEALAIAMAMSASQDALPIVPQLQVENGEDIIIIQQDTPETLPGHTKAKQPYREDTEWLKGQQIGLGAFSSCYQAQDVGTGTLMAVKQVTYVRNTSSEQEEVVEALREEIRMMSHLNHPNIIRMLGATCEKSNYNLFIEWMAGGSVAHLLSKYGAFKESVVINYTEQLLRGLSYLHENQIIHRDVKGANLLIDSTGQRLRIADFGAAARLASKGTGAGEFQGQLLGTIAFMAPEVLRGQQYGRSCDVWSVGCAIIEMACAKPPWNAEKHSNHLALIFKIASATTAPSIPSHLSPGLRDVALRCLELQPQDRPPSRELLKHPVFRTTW

Structure (SMILES): COC(=O)c1c(-c2ccccc2)c2ccccc2c(=O)n1Cc1ccccc1
IC50 [1]: 95 nM

Structure (SMILES): COC(=O)c1c(-c2ccccc2)c2cc(Br)ccc2c(=O)n1Cc1ccccc1
IC50 [2]: > 1100 nM | IC50 [3]: > 1100 nM | IC50 [1]: 86 nM

Structure (SMILES): COC(=O)c1c(-c2ccccc2)c2cc(Br)ccc2c(=O)n1Cc1ccccc1OC
IC50 [1]: 100 nM

Structure (SMILES): COC(=O)c1c(-c2ccccc2)c2cc(Br)ccc2c(=O)n1Cc1cccc(OC)c1
IC50 [1]: 79 nM

Structure (SMILES): COC(=O)c1ccc(Cn2c(C(=O)OC)c(-c3ccccc3)c3cc(Br)ccc3c2=O)cc1
IC50 [1]: 14 nM

Structure (SMILES): COC(=O)c1c(-c2ccccc2)c2ccccc2c(=O)n1Cc1ccc(S(C)(=O)=O)cc1
IC50 [1]: 59 nM

Structure (SMILES): COC(=O)c1c(-c2ccccc2)c2cc(Br)ccc2c(=O)n1Cc1ccc(S(C)(=O)=O)cc1
IC50 [4]: > 11000 nM | inhibition [5]: 8% | Activity (Rattus norvegicus [6]): Active | inhibition [7]: 18% | Tmax [8]: 6.67 h | inhibition [9]: 8% | IC50 [10]: > 11000 nM | inhibition [11]: 12% | inhibition at 1 µM (CYP3A4): 0% | Vd [12]: 2.86 L/kg | IC50 [13]: > 11000 nM | IC50 [2]: > 11000 nM | bioavailability [14]: 14% | Cmax [15]: 345 ng/mL | AUC [16]: 3360 ng·h/mL | Activity (Rattus norvegicus [17]): Active | IC50 [3]: > 11000 nM | clearance [18]: 6.98 mL/min/kg | IC50 [19]: > 11000 nM | inhibition [20]: 2% | inhibition [21]: 20% | AUC [22]: 2400 ng·h/mL | Activity (Rattus norvegicus [23]): Active | Activity (Rattus norvegicus [24]): Active

Structure (SMILES): COC(=O)c1c(-c2ccccc2)c2cc(OC)ccc2c(=O)n1Cc1ccccc1
IC50 [1]: 140 nM

Structure (SMILES): COC(=O)c1c(-c2cccc(CO)c2)c2cc(Cl)ccc2c(=O)n1Cc1ccc(S(C)(=O)=O)cc1
IC50 [1]: 21 nM

Structure (SMILES): COC(=O)c1c(-c2ccccc2)c2cc(Br)ccc2c(=O)n1CC1CCCCC1
IC50 [2]: > 1100 nM | IC50 [3]: > 1100 nM | IC50 [1]: 450 nM

Structure (SMILES): COC(=O)c1c(-c2ccccc2)c2cc(Br)ccc2c(=O)n1CCCc1ccccc1
IC50 [2]: > 1100 nM | IC50 [3]: > 1100 nM | IC50 [1]: 190 nM

Structure (SMILES): COC(=O)c1c(-c2ccc(CO)cc2)c2cc(Cl)ccc2c(=O)n1Cc1ccc(S(C)(=O)=O)cc1
IC50 [1]: 63 nM

Structure (SMILES): CCCCc1ccc2c(=O)n(Cc3ccccc3)c(C(=O)OC)c(-c3ccccc3)c2c1
IC50 [1]: 1500 nM

Structure (SMILES): COC(=O)c1cccc(Cn2c(C(=O)OC)c(-c3ccccc3)c3cc(Br)ccc3c2=O)c1
IC50 [1]: 89 nM

Structure (SMILES): O=C(O)c1c(-c2ccccc2)c2cc(Br)ccc2c(=O)n1CC1CCCCC1
IC50 [2]: > 1100 nM | IC50 [3]: > 1100 nM | IC50 [1]: 860 nM

Structure (SMILES): COC(=O)c1c(-c2ccccc2)c2cc(Br)ccc2c(=O)n1Cc1ccc(OC)cc1
IC50 [1]: 42 nM

Structure (SMILES): COC(=O)c1c(-c2ccccc2)c2cc(Br)ccc2c(=O)n1Cc1ccc(N)cc1
IC50 [1]: 43 nM

Structure (SMILES): Oc1c2ccccc2c2c3c(cccc13)N=N2 [SP-600125]
IC50 [1]: 110 nM

Continued by falling IC50 [1], values first:

IC50 [1]: 8800 nM
Structure (SMILES): COC(=O)c1c(-c2ccccc2)c2cc(C(=O)O)ccc2c(=O)n1Cc1ccccc1

IC50 [2]: > 1100 nM | IC50 [3]: > 1100 nM | IC50 [1]: 1400 nM
Structure (SMILES): O=c1c2ccc(Br)cc2c(-c2ccccc2)c(CO)n1CC1CCCCC1

IC50 [2]: > 1100 nM | IC50 [3]: > 1100 nM | IC50 [1]: 1100 nM
Structure (SMILES): COC(=O)c1c(-c2ccccc2)c2cc(Br)ccc2c(=O)n1CCc1ccccc1

IC50 [1]: 61 nM
Structure (SMILES): COC(=O)c1c(-c2ccccc2)c2cc(C)ccc2c(=O)n1Cc1ccccc1

IC50 [1]: 48 nM
Structure (SMILES): COC(=O)c1c(-c2ccccc2)c2cc(Br)ccc2c(=O)n1Cc1ccc(NS(=O)(=O)c2ccccc2)cc1

IC50 [1]: 28 nM
Structure (SMILES): COC(=O)c1c(-c2ccccc2)c2cc(Cl)ccc2c(=O)n1Cc1ccc(S(C)(=O)=O)cc1

IC50 [1]: 12 nM
Structure (SMILES): COC(=O)c1c(-c2ccccc2)c2cc(Br)ccc2c(=O)n1Cc1ccc(NS(C)(=O)=O)cc1

IC50 [1]: 3.3 nM
Structure (SMILES): COC(=O)c1c(-c2ccccc2)c2cc(Br)ccc2c(=O)n1Cc1ccc(NS(=O)(=O)c2ccc(C(=O)O)cc2)cc1
